Test results reported in PMC4832308 (Cancer, 2015).

Tested on: patients with advanced solid tumors or multiple myeloma
Experiment: phase 1 dose escalation: safety, tolerability, DLT, MTD
Assay type: in vivo, human
Summary of the method: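 Modified accelerated titration from 7.5 mg, oral daily in 28-day cycles. Single-patient cohorts used 100% increments until the first drug-related grade ≥2 toxicity, then 6-patient cohorts used ~50% steps. A dose with ≥2 DLTs was nontolerated. MTD was the last lower dose with 0–1 of 6 DLTs in cycle 1. Adverse events were graded by NCI CTCAE version 4.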

Compound: CO[C@H]1CC[C@H](N2C(=O)CNc3ncc(-c4ccc(C(C)(C)O)nc4)nc32)CC1 [CC‐223]
- Dyspnea (treatment‐related AE) (45 mg, Any Grade): 1 (11) n (%)
- Fatigue (treatment‐related AE) (45 mg, Any Grade): 5 (56) n (%)
- Hyperglycemia (treatment‐related AE) (45 mg, Any Grade): 4 (44) n (%)
- Increased glycosylated hemoglobin (treatment‐related AE) (45 mg, Any Grade): 2 (22) n (%)
- Mucositis (treatment‐related AE) (45 mg, Any Grade): 3 (33) n (%)
- Nausea (treatment‐related AE) (45 mg, Any Grade): 6 (67) n (%)
- Pruritus (treatment‐related AE) (45 mg, Any Grade): 2 (22) n (%)
- Rash (treatment‐related AE) (45 mg, Any Grade): 2 (22) n (%)
- Rash pruritic (treatment‐related AE) (45 mg, Any Grade): 0 n (%)
- Thrombocytopenia (treatment‐related AE) (45 mg, Any Grade): 2 (22) n (%)
- Vomiting (treatment‐related AE) (45 mg, Any Grade): 2 (22) n (%)
- Arthralgia (treatment‐related AE) (45 mg, Grade ≥3): 0 n (%)
- Asthenia (treatment‐related AE) (45 mg, Grade ≥3): 0 n (%)
- Decreased appetite (treatment‐related AE) (45 mg, Grade ≥3): 0 n (%)
- Diarrhea (treatment‐related AE) (45 mg, Grade ≥3): 0 n (%)
- Dry mouth (treatment‐related AE) (45 mg, Grade ≥3): 0 n (%)
- Dysgeusia (treatment‐related AE) (45 mg, Grade ≥3): 0 n (%)
- Dyspnea (treatment‐related AE) (45 mg, Grade ≥3): 0 n (%)
- Fatigue (treatment‐related AE) (45 mg, Grade ≥3): 1 (11) n (%)
- Hyperglycemia (treatment‐related AE) (45 mg, Grade ≥3): 1 (11) n (%)
- Increased glycosylated hemoglobin (treatment‐related AE) (45 mg, Grade ≥3): 0 n (%)
- Mucositis (treatment‐related AE) (45 mg, Grade ≥3): 0 n (%)
- Nausea (treatment‐related AE) (45 mg, Grade ≥3): 0 n (%)
- Pruritus (treatment‐related AE) (45 mg, Grade ≥3): 0 n (%)
- Rash (treatment‐related AE) (45 mg, Grade ≥3): 1 (11) n (%)
- Rash pruritic (treatment‐related AE) (45 mg, Grade ≥3): 0 n (%)
- Thrombocytopenia (treatment‐related AE) (45 mg, Grade ≥3): 0 n (%)
- Vomiting (treatment‐related AE) (45 mg, Grade ≥3): 0 n (%)
- Dose interruptions (60 mg): 7
- Dose reductions (60 mg): 5
- Arthralgia (treatment‐related AE) (60 mg, Any Grade): 2 (29) n (%)
- Asthenia (treatment‐related AE) (60 mg, Any Grade): 3 (43) n (%)
- Decreased appetite (treatment‐related AE) (60 mg, Any Grade): 2 (29) n (%)
- Diarrhea (treatment‐related AE) (60 mg, Any Grade): 5 (71) n (%)
- Dry mouth (treatment‐related AE) (60 mg, Any Grade): 0 n (%)
- Dysgeusia (treatment‐related AE) (60 mg, Any Grade): 1 (14) n (%)
- Dyspnea (treatment‐related AE) (60 mg, Any Grade): 1 (14) n (%)
- Fatigue (treatment‐related AE) (60 mg, Any Grade): 7 (100) n (%)
- Hyperglycemia (treatment‐related AE) (60 mg, Any Grade): 4 (57) n (%)
- Increased glycosylated hemoglobin (treatment‐related AE) (60 mg, Any Grade): 2 (29) n (%)
- Mucositis (treatment‐related AE) (60 mg, Any Grade): 5 (71) n (%)
- Nausea (treatment‐related AE) (60 mg, Any Grade): 3 (43) n (%)
- Pruritus (treatment‐related AE) (60 mg, Any Grade): 0 n (%)
- Rash (treatment‐related AE) (60 mg, Any Grade): 3 (43) n (%)
- Rash pruritic (treatment‐related AE) (60 mg, Any Grade): 2 (29) n (%)
- Thrombocytopenia (treatment‐related AE) (60 mg, Any Grade): 0 n (%)
- Vomiting (treatment‐related AE) (60 mg, Any Grade): 5 (71) n (%)
- Arthralgia (treatment‐related AE) (60 mg, Grade ≥3): 1 (14) n (%)
- Asthenia (treatment‐related AE) (60 mg, Grade ≥3): 0 n (%)
- Decreased appetite (treatment‐related AE) (60 mg, Grade ≥3): 0 n (%)
- Diarrhea (treatment‐related AE) (60 mg, Grade ≥3): 1 (14) n (%)
- Dry mouth (treatment‐related AE) (60 mg, Grade ≥3): 0 n (%)
- Dysgeusia (treatment‐related AE) (60 mg, Grade ≥3): 0 n (%)
- Dyspnea (treatment‐related AE) (60 mg, Grade ≥3): 0 n (%)
- Fatigue (treatment‐related AE) (60 mg, Grade ≥3): 1 (14) n (%)
- Hyperglycemia (treatment‐related AE) (60 mg, Grade ≥3): 2 (29) n (%)
- Increased glycosylated hemoglobin (treatment‐related AE) (60 mg, Grade ≥3): 0 n (%)
- Mucositis (treatment‐related AE) (60 mg, Grade ≥3): 2 (29) n (%)
- Nausea (treatment‐related AE) (60 mg, Grade ≥3): 0 n (%)
- Pruritus (treatment‐related AE) (60 mg, Grade ≥3): 0 n (%)
- Rash (treatment‐related AE) (60 mg, Grade ≥3): 1 (14) n (%)
- Rash pruritic (treatment‐related AE) (60 mg, Grade ≥3): 2 (29) n (%)
- Thrombocytopenia (treatment‐related AE) (60 mg, Grade ≥3): 0 n (%)
- Vomiting (treatment‐related AE) (60 mg, Grade ≥3): 0 n (%)
- Arthralgia (treatment‐related AE) (Overall (N = 28), Any Grade): 4 (14) n (%)
- Asthenia (treatment‐related AE) (Overall (N = 28), Any Grade): 7 (25) n (%)
- Decreased appetite (treatment‐related AE) (Overall (N = 28), Any Grade): 9 (32) n (%)
- Diarrhea (treatment‐related AE) (Overall (N = 28), Any Grade): 13 (46) n (%)
- Dry mouth (treatment‐related AE) (Overall (N = 28), Any Grade): 3 (11) n (%)
- Dysgeusia (treatment‐related AE) (Overall (N = 28), Any Grade): 5 (18) n (%)
- Dyspnea (treatment‐related AE) (Overall (N = 28), Any Grade): 3 (11) n (%)
- Fatigue (treatment‐related AE) (Overall (N = 28), Any Grade): 18 (64) n (%)
- Hyperglycemia (treatment‐related AE) (Overall (N = 28), Any Grade): 12 (43) n (%)
- Increased glycosylated hemoglobin (treatment‐related AE) (Overall (N = 28), Any Grade): 4 (14) n (%)
- Mucositis (treatment‐related AE) (Overall (N = 28), Any Grade): 11 (39) n (%)
- Nausea (treatment‐related AE) (Overall (N = 28), Any Grade): 14 (50) n (%)
- Pruritus (treatment‐related AE) (Overall (N = 28), Any Grade): 4 (14) n (%)
- Rash (treatment‐related AE) (Overall (N = 28), Any Grade): 7 (25) n (%)
- Rash pruritic (treatment‐related AE) (Overall (N = 28), Any Grade): 3 (11) n (%)
- Thrombocytopenia (treatment‐related AE) (Overall (N = 28), Any Grade): 3 (11) n (%)
- Vomiting (treatment‐related AE) (Overall (N = 28), Any Grade): 9 (32) n (%)
- Arthralgia (treatment‐related AE) (Overall (N = 28), Grade ≥3): 1 (4) n (%)
- Asthenia (treatment‐related AE) (Overall (N = 28), Grade ≥3): 0 n (%)
- Decreased appetite (treatment‐related AE) (Overall (N = 28), Grade ≥3): 0 n (%)
- Diarrhea (treatment‐related AE) (Overall (N = 28), Grade ≥3): 1 (4) n (%)
- Dry mouth (treatment‐related AE) (Overall (N = 28), Grade ≥3): 0 n (%)
- Dysgeusia (treatment‐related AE) (Overall (N = 28), Grade ≥3): 0 n (%)
- Dyspnea (treatment‐related AE) (Overall (N = 28), Grade ≥3): 0 n (%)
- Fatigue (treatment‐related AE) (Overall (N = 28), Grade ≥3): 2 (7) n (%)
- Hyperglycemia (treatment‐related AE) (Overall (N = 28), Grade ≥3): 5 (18) n (%)
- Increased glycosylated hemoglobin (treatment‐related AE) (Overall (N = 28), Grade ≥3): 0 n (%)
- Mucositis (treatment‐related AE) (Overall (N = 28), Grade ≥3): 2 (7) n (%)
- Nausea (treatment‐related AE) (Overall (N = 28), Grade ≥3): 0 n (%)
- Pruritus (treatment‐related AE) (Overall (N = 28), Grade ≥3): 0 n (%)
- Rash (treatment‐related AE) (Overall (N = 28), Grade ≥3): 2 (7) n (%)
- Rash pruritic (treatment‐related AE) (Overall (N = 28), Grade ≥3): 2 (7) n (%)
- Thrombocytopenia (treatment‐related AE) (Overall (N = 28), Grade ≥3): 0 n (%)
- Vomiting (treatment‐related AE) (Overall (N = 28), Grade ≥3): 0 n (%)
- Dose interruptions (Total): 22
- treatment‐related AE: asthenia (all patients, any grade): 25%
- treatment‐related AE: decreased appetite (all patients, any grade): 32%
- treatment‐related AE: fatigue (all patients, any grade): 64%
- treatment‐related AE: nausea (all patients, any grade): 50%
- treatment‐related AE: rash (all patients, any grade): 25%
- treatment‐related AE: vomiting (all patients, any grade): 32%
- treatment‐related AE: hyperglycemia (all patients, grade ≥3): 18%
- patients requiring dose interruptions (at the MTD (45 mg/d)): 55.6%
- patients requiring dose reductions (at the MTD (45 mg/d)): 11.1%
- treatment‐related hyperglycemia, number of patients (grade ≥3, 30‐mg/d cohort): 2 n
- treatment‐related hyperglycemia, number of patients (grade ≥3, 45‐mg/d cohort): 1 n
- treatment‐related hyperglycemia, number of patients (grade ≥3, 60‐mg/d cohort): 2 n
- maximum tolerated dosage (MTD) (oral daily dosing, 28‐day cycles): 45 mg/day
- median time to dose reduction (overall): 25 days
- increases in glucose, insulin, and C‐peptide levels (patients receiving doses ≥30 mg/d): dose‐dependent
- patients with dose‐limiting toxicities (treatment cycle 1, all cohorts): Four
